Reference: paper PMC7103123 (Toxicology and Applied Pharmacology, 2017)

How the values were obtained:
TGEV [1] = assay: Effect of Na^+/K^+-ATPase activators on TGEV activity in ST cells; type: cell-based, porcine transmissible gastroenteritis virus; settings: Fig. 4D-b
TGEV [2] = assay: Anti-TGEV IC50 of cardenolides alone or combined with aldosterone or Db cAMP; type: cell-based, porcine transmissible gastroenteritis virus; settings: Fig. 4D-c
Na^+/K^+-ATPase = Na^+/K^+-ATPase protein level in ST cells; type: cell-based, swine; settings: Fig. 4D-a
[3] = Cytotoxicity assay in TGEV infected ST cells; type: cell-based, swine; settings: swine
Method in brief: (§1)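 Cytotoxicity is measured in TGEV-infected ST cells in parallel with the immunofluorescence replication assay, with compound pretreatment for 1 h. CC50 is read at 6 h.p.i. Means ± S.D. come from 3–5 independent experiments, each in duplicate.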

[4] = tested on: caspase-3 activation in TGEV infected ST cells; assay: Western blot for TGEV induced caspase-3 activation in ST cells; type: cell-based, swine; settings: 1 μM, 18 h.p.i.
Method in brief: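 TGEV-infected swine testicular (ST) cells were treated with test compound at the indicated concentrations and harvested at 18 h post-infection. Lysates were analysed by western blot with antibodies against caspase-3 to detect its activation, plus TGEV N protein and β-actin as the loading control. A reference anti-TGEV compound served as the positive control.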

TGEV N protein = assay: Western analysis for TGEV N protein expression in infected ST cells; type: cell-based, porcine transmissible gastroenteritis virus
Method in brief: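 Western blot for TGEV N protein in infected ST cells. In the titer-linked set, compound is added 1 h before TGEV (0.01 MOI), with 22 h incubation at 37 °C. Adherent cells are harvested for blotting while supernatants go to titration. Three or more independent experiments.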

TGEV [5] = assay: Cytopathic effect assay in TGEV infected ST cells; type: cell-based, porcine transmissible gastroenteritis virus; settings: 1 μM, TGEV 3.5 MOI, 18 h.p.i.
Method in brief: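 ST cells are pretreated with test compound for 1 h, then TGEV-infected at MOI 3.5, with mock-infected controls. At 18 h.p.i., cytopathic effect (rounding, enlargement, syncytia, detachment) is scored and viability is measured by MTS. Survival is compared with vehicle-treated infected cells by Student t-test. Three independent experiments.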

ST cells = assay: Cytotoxicity assay in TGEV infected ST cells; type: cell-based, swine; settings: read-out: ST CC50; cytotoxicity in TGEV infected ST cells at 6 h.p.i.
Method in brief: as §1

C[C@]12CCC(=O)C=C1CC[C@@H]1[C@@H]2[C@@H](O)C[C@]2(C=O)[C@@H](C(=O)CO)CC[C@@H]12 [Aldosterone, aldosterone]
infectivity of TGEV (TGEV [1]): increased the infectivity | effect on anti-TGEV activity of cardenolides (TGEV [2]): able to antagonize | Na^+/K^+-ATPase protein level in ST cells (Na^+/K^+-ATPase): moderately augmented

CCCC(=O)Nc1ncnc2c1ncn2[C@@H]1O[C@@H]2COP(=O)([O-])O[C@H]2[C@H]1OC(=O)CCC.[Na+] [Db cAMP, N6,2′-O-Dibutyryladenosine 3′,5′-cyclic monophosphate sodium salt]
infectivity of TGEV (TGEV [1]): increased the infectivity | effect on anti-TGEV activity of cardenolides (TGEV [2]): able to antagonize | Na^+/K^+-ATPase protein level in ST cells (Na^+/K^+-ATPase): moderately augmented

C[C@]12CC[C@H](O)C[C@H]1CC[C@@H]1[C@@H]2CC[C@]2(C)[C@@H](C3=CC(=O)OC3)CC[C@]12O [Digitoxigenin, digitoxigenin]
CC50 at 6 h post infection [3]: > 10 µM

C[C@H]1O[C@@H](O[C@H]2[C@@H](O)C[C@H](O[C@H]3[C@@H](O)C[C@H](O[C@H]4CC[C@@]5(C)[C@H](CC[C@@H]6[C@@H]5CC[C@]5(C)[C@@H](C7=CC(=O)OC7)CC[C@]65O)C4)O[C@@H]3C)O[C@@H]2C)C[C@H](O)[C@@H]1O [Digitoxin, digitoxin]
CC50 at 6 h post infection [3]: > 10 µM | protection against caspase-3 activation [4]: strong protection

C[C@H]1O[C@@H](O[C@H]2[C@@H](O)C[C@H](O[C@H]3[C@@H](O)C[C@H](O[C@H]4CC[C@@]5(C)[C@H](CC[C@@H]6[C@@H]5C[C@@H](O)[C@]5(C)[C@@H](C7=CC(=O)OC7)CC[C@]65O)C4)O[C@@H]3C)O[C@@H]2C)C[C@H](O)[C@@H]1O [Digoxin, digoxin]
CC50 at 6 h post infection [3]: > 10 µM

CO[C@H]1C[C@H](O[C@H]2CC[C@@]3(C)[C@H](CC[C@@H]4[C@@H]3CC[C@]3(C)[C@@H](C5=CC(=O)OC5)[C@@H](OC(C)=O)C[C@]43O)C2)O[C@@H](C)[C@@H]1O [Oleandrin, oleandrin]
CC50 at 6 h post infection [3]: > 10 µM | protection against caspase-3 activation [4]: strong protection | N protein expression in TGEV infected ST cells (TGEV N protein; TGEV 0.01 MOI, 22 h.p.i. (Fig. 3B)): dose dependant manner | N protein expression by western analyses in TGEV infected ST cells (TGEV N protein; various doses (Fig. 1D)): dose dependent manner of decreases

C[C@@H]1O[C@@H](O[C@H]2C[C@@H](O)[C@]3(CO)[C@H]4[C@H](O)C[C@]5(C)[C@@H](C6=CC(=O)OC6)CC[C@]5(O)[C@@H]4CC[C@]3(O)C2)[C@H](O)[C@H](O)[C@H]1O [Ouabain, ouabain]
CC50 at 6 h post infection [3]: > 10 µM | protection against caspase-3 activation [4]: strong protection

COc1cc2c3c(c4cc(OC)c(OC)cc4c2cc1OC)CN1CCC[C@@H]1C3 [Tylophorine]
CC50 at 6 h post infection [3]: > 10 µM | protection against cytopathic effect (TGEV [5]): displayed protection

Reevesioside B
CC50 (ST cells): > 50 µM

Reevesioside C
CC50 (ST cells): > 50 µM

Reevesioside D
CC50 (ST cells): > 50 µM

Reevesioside E
CC50 (ST cells): > 50 µM

Reevesioside F
CC50 (ST cells): > 10 µM | protection against caspase-3 activation [4]: strong protection

Reevesioside H /epi-Reevesioside H
CC50 (ST cells): > 50 µM

Reevesioside I /epi-Reevesioside I
CC50 (ST cells): > 50 µM
